This note sets out measurements from ChEMBL document CHEMBL4715734, “Discovery of the Potent and Selective M1 PAM-Agonist N-[(3R,4S)-3-Hydroxytetrahydro-2H-pyran-4-yl]-5-methyl-4-[4-(1,3-thiazol-4-yl)benzyl]pyridine-2-carboxamide (PF-06767832): Evaluation of Efficacy and Cholinergic Side Effects” (J Med Chem, 2016).

Numbering of substitutions follows the chain as printed.

Series [1] in a line: Unbound brain concentration in […] in Sprague-Dawley rat model at 1 mg/kg, sc measured after 1.67 hrs. In kind it is ADME, organism-based. Conditions: in vivo. In short, it runs like this:
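Randomly selected animals (N=2/dose) at the end of the rat PPI study, T = 1.67 h. Dosed subcutaneously as a suspension in 0.5% methylcellulose in water. Plasma and brain concentrations were averaged.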

Series [2] is described as follows: Positive allosteric modulation of muscarinic M2/M3 receptor in Hartley guinea pig ileum assessed as increase in donepezil-induced stimulation of contraction. In kind it is tissue-based. Conditions: Cavia porcellus. In short, it runs like this: (§1)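 PAM mode used guinea pig ileum in a tissue bath. Contraction concentration–response curves were run in the presence of an EC20 of donepezil, with or without atropine.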

Series [3] is described as follows: In vivo positive allosteric modulation of muscarinic M1 receptor in CD1 mouse assessed as increase in ACh-induced IP-1 levels in […] tissue at 1 mg/kg, sc measured after 2 hrs by HTRF assay relative to baseline. The series is classed as functional. An outline of the steps:
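Given sc as a solution in 5/15/80 DMSO/Solutol/water. Striatal IP1 was read 2 h after dosing and expressed as fold increase over baseline. Compound levels were measured in striatal tissue at 2 h (N=5/dose). Each animal's fold increase was plotted against its unbound brain concentration.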
Background: In TR-FRET formats the signal depends on donor and acceptor labels being close together.

Series [4] is described as follows: Positive allosteric modulation of muscarinic M2/M3 receptor in Hartley guinea pig ileum assessed as increase in donepezil-induced stimulation of contraction in presence of mAChR antagonist atropine. The series is classed as tissue-based, Cavia porcellus. An outline of the steps: as §1
A short description of series [5]: Permeability of compound in MDCKII-LE cells. In kind it is ADME, cell-based, Canis lupus familiaris. Particulars: dog, MDCK; read-out: permeability.
In series [6] the target is T1, Muscarinic acetylcholine receptor M1 (Homo sapiens, UniProt P11229).
T1 sequence (P11229 whole entry): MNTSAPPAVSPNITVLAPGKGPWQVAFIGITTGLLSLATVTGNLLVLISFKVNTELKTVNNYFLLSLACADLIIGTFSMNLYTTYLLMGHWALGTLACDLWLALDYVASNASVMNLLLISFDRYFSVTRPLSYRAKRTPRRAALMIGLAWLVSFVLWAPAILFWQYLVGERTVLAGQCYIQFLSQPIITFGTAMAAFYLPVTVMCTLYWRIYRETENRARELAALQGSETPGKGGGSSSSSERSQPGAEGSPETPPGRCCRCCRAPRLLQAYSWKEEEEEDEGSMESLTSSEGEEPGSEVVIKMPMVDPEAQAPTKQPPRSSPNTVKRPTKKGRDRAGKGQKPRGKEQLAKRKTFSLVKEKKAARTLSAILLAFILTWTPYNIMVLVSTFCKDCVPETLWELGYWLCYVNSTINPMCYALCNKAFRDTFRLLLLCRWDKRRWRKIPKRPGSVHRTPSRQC
The series can be described thus: Partial agonist activity at human muscarinic M1 receptor stably expressed in CHO cells assessed as increase in intracellular calcium level measured after 10 mins by Fluo-8AM dye based FLIPR TETRA method. The series is classed as functional, cell-based. (Calcium flux is commonly read through the fluorescence of an indicator in the cells.)

A short description of series [7]: Intrinsic clearance in human liver microsome. In kind it is ADME. Particulars: liver microsomes, read-out: CLH. Background: Liver microsomes are a subcellular fraction often used to study metabolism.
Series [8] has as its target T2, Muscarinic acetylcholine receptor M2 (Homo sapiens, UniProt P08172).
T2 sequence (P08172 whole entry): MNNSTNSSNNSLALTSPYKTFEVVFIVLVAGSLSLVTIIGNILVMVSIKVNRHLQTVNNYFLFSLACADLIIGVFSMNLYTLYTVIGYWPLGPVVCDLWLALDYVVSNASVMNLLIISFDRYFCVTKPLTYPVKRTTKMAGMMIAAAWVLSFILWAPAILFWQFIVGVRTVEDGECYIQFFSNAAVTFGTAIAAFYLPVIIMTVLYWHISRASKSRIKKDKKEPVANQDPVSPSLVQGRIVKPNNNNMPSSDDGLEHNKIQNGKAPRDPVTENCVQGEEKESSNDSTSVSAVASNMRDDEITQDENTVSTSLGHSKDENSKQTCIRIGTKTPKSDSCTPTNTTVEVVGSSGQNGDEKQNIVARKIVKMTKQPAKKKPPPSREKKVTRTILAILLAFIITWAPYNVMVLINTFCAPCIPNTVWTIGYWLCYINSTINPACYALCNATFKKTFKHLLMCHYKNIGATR
The series can be described thus: Agonist activity at human recombinant muscarinic M2 receptor stably expressed in HEK cells assessed as increase in cAMP accumulation up to 10 uM measured after 10 mins by GloSensor cAMP Assay. In kind it is cell-based.

The nature of series [9]: fCmax in dog at 5 mg/kg, po using spray-dried dispersion formulation. Particulars: in vivo. The series is classed as ADME, organism-based, Canis lupus familiaris.
Series [10] deals with Dual 3',5'-cyclic-AMP and -GMP phosphodiesterase 11A (Homo sapiens, UniProt Q9HCR9). Nature of the series: Inhibition of PDE11A4 (unknown origin).
A short description of series [11]: fAUC (0 to 24 hrs) in rat at 30 mg/kg, po administered for 14 days. The series is classed as ADME, organism-based. Particulars: in vivo, 336 h, time 14 day. An outline of the steps: (§2)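 2-week repeat oral dosing in rats, 0.5% methylcellulose formulation; N=4/sex/dose; doses 3, 10, 30 (males)/15 (females) mg/kg; unbound exposures reported per dose and sex.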

Series [12] in a line: Toxicity in dog assessed as salivation at 45 mg/kg, po using spray-dried dispersion formulation measured after 45 mins. The series is classed as organism-based, Canis lupus familiaris. Conditions: in vivo, 0.75 h.
Series [13] is described as follows: Fraction unbound in cynomolgus monkey plasma. The series is classed as ADME, cell-free, Macaca fascicularis.
Series [14] in a line: fAUC (0 to 24 hrs) in rat at 10 mg/kg, po administered for 14 days. Particulars: in vivo, 336 h, time 14 day. In kind it is ADME, organism-based. In short, it runs like this:
as §2

Series [15] in a line: Fraction unbound in C57BL/6 mouse plasma. In kind it is ADME, cell-free.
A short description of series [16]: Toxicity in male rat assessed as increase in food intake at 30 mg/kg, po administered for 14 days. Conditions: in vivo, 336 h.
A short description of series [17]: Toxicity in male Beagle dog assessed as effect on cardiac contractility at 3 mg/kg, po administered as single dose observed upto 9 hrs post last dose by telemetry. Conditions: in vivo. The series is classed as organism-based, Canis lupus familiaris. An outline of the steps: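 Crossover telemetry study in dogs at three oral doses (0.3, 1 and 3 mg/kg), N=4. Endpoints were blood pressure, maximum systolic left ventricular pressure, LV +dP/dt max, activity, heart rate, and RR, QT and QTc intervals, followed up to 9 h post dose.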

For series [18], the target named is T3, Muscarinic acetylcholine receptor M1 (Rattus norvegicus) (UniProt P08482).
T3 sequence (whole entry): T1 sequence (P11229 whole entry) with A5V, T254S, P309S, R320K, A337G, I413V
Nature of the series: Positive allosteric modulation of muscarinic M1 receptor in Sprague-Dawley rat hippocampal slice assessed as increase in carbachol-induced CA1 spiked rates by electrophysiological analysis. Particulars: filed as positive allosteric modulator.

A short description of series [19]: Half-life in rat at 0.5 mg/kg, po or 1 mg/kg, iv. The series is classed as ADME, organism-based. Conditions: in vivo.

Dual 3',5'-cyclic-AMP and -GMP phosphodiesterase 11A, sequence (Q9HCR9 whole entry): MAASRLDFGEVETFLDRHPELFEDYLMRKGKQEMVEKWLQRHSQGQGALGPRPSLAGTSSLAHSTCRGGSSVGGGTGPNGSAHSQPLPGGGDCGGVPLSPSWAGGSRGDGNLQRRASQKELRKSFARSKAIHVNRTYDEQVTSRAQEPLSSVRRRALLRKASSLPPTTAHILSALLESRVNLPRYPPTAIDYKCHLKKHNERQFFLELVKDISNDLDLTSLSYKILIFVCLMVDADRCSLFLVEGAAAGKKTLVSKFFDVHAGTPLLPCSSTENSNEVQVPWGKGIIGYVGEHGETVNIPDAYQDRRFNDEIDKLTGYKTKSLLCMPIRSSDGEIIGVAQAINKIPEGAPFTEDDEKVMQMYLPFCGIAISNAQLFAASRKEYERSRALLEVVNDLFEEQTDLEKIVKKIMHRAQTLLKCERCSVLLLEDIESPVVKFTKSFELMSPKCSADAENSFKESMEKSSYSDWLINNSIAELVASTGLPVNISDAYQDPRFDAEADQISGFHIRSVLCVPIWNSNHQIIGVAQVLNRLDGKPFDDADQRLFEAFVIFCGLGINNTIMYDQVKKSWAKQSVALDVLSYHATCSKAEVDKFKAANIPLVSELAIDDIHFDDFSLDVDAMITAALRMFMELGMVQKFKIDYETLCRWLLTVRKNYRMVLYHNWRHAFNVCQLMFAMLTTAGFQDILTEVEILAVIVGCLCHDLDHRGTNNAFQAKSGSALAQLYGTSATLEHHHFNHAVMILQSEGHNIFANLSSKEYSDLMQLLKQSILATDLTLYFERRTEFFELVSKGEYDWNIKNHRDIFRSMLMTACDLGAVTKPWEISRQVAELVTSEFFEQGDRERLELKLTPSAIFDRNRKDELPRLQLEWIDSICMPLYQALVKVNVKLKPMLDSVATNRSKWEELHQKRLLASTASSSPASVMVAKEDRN

On to `Cc1cnc(C(=O)N[C@H]2CCOC[C@@H]2O)cc1Cc1ccc(-c2cscn2)cc1`, for which, in series [1], the “Drug uptake(free)” value is on record as 17.4 nM. The results for the EC50 in [2] and in series [6] were 0.082 µM and ≥ 3.9 µM, respectively. For the same molecule, in [3], the “fold change (FC)” value was determined as 2. Moreover, the Activity entry in series [4] was “Not Active”; in [8], “Not Active”; in series [12], “Toxic”; in series [16], “Non-Toxic”; in series [17], “Toxic”; in series [18], “Dose-dependent effect”. For the same molecule, the Papp in [5] amounted to 22 ×10⁻⁶ cm/s. For the same molecule, the CLint scaled in series [7] was < 8 mL/min/kg. The molecule further had a fCmax in series [9] of 659 nM. Besides, in series [10], the IC50 (in general, the concentration at which inhibition is half-maximal) was 4.94 µM. Besides, the fAUC in series [11] is 13.211 µM·h; in series [14], 5.739 µM·h. In addition, the Fu amounted to 3.2% in series [13] and 2.9% in [15]. Further, the half-life (usually the time needed for the level to fall by half in the phase considered) in [19] was 5.58 h.
